Laboratory results as given in ChEMBL document CHEMBL3603830, “Synthesis and structure-activity relationship of uracil nucleotide derivatives towards the identification of human P2Y6 receptor antagonists” (Bioorg Med Chem, 2015).
Calls of active or inactive are those of the source. The calls are words filed in the database; no cut-off is given here.

Experiments:
P2Y purinoceptor 6 [1] = target: T1, P2Y purinoceptor 6 (Homo sapiens, UniProt Q15077); assay: Antagonist activity at human recombinant P2Y6 receptor expressed in human 1321N1 cells assessed as inhibition of UDP-induced increase in intracellular calcium level at 100 uM incubated for 2 mins prior to UDP induction by fluo-4 dye-based spectrofluorometric analysis; type: functional, cell-based
Summary of the method: (§1)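 hP2Y6-R-expressing 1321N1 cells, Fluo-4/AM-loaded (1 µM, 25 min, 37 °C, then 25 min de-esterification) in HBSS with Ca2+/Mg2+, stirred in a cuvette with fluorescence at 488/520 nm. Analogue given 2 min before 1 µM UDP stimulation. Calcium calculated from Triton X-100/EDTA calibration. Two experiments in duplicate, mean ± SEM; one-way ANOVA against vehicle control.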

P2Y purinoceptor 6 [2] = target: T1, P2Y purinoceptor 6; assay: Agonist activity at human recombinant P2Y6 receptor expressed in human 1321N1 cells assessed as increase in intracellular calcium level by fluo-4 dye-based spectrofluorometric analysis; type: functional, cell-based
Summary of the method: (§2)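 1321N1 cells stably expressing recombinant hP2Y6-R were trypsin/EDTA-detached, loaded with 1 µM Fluo-4/AM in HBSS (Ca2+/Mg2+) for 25 min at 37 °C, then held 25 min at 37 °C for de-esterification. Stirred cuvette suspension read at ex 488/em 520 nm after compound addition, with UDP as control. Fmax/Fmin set with 0.1% Triton X-100 then 50 mM EDTA; [Ca2+] = Kd(F−Fmin)/(Fmax−F).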

P2Y purinoceptor 6 [3] = target: T1, P2Y purinoceptor 6; assay: Antagonist activity at human recombinant P2Y6 receptor expressed in human 1321N1 cells assessed as inhibition of UDP-induced increase in intracellular calcium level at 30 uM incubated for 2 mins prior to UDP induction by fluo-4 dye-based spectrofluorometric analysis; type: functional, cell-based; summary of the method: as §1
[4] = target: T2, NPP1 (ectonucleotide pyrophosphatase/phosphodiesterase family member 1) (Homo sapiens, UniProt P22413); assay: Drug metabolism assessed as human NPP1-mediated compound hydrolysis at 100 uM after 2 hrs by HPLC analysis relative to UDP-treated control; type: ADME; conditions: human NPP1 enzyme, read-out: Drug metabolism
T2 sequence (P22413 whole entry): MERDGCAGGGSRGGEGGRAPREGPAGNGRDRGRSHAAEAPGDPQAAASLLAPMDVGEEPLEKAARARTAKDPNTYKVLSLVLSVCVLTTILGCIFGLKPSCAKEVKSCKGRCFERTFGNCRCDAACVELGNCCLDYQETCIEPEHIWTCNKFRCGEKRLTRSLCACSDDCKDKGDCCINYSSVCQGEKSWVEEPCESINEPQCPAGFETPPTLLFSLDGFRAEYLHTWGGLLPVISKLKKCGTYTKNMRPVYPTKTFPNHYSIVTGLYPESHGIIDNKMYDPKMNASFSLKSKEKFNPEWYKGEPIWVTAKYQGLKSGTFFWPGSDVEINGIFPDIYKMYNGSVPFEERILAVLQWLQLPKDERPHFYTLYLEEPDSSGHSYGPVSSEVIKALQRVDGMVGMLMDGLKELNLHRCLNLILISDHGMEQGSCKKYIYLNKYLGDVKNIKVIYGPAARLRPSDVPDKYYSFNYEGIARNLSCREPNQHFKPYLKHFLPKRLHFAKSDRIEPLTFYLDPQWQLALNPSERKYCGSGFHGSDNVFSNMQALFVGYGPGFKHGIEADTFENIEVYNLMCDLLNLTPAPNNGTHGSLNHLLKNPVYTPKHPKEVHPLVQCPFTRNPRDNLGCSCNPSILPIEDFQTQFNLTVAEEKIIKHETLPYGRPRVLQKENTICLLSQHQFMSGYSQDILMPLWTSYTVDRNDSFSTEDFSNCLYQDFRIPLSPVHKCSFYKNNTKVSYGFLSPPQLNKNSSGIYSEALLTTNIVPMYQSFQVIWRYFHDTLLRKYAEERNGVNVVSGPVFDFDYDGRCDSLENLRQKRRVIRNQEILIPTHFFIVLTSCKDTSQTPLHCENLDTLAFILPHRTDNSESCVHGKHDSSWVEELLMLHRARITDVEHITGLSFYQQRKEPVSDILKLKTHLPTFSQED
Summary of the method: (§3)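 Compound at 100 µM incubated at 37 °C with hNPP1 for 2 h or hNPP3 for 3 h, in buffer of 1 mM CaCl2, 200 mM NaCl, 10 mM KCl and 100 mM Tris, pH 8.5. Quenched with perchloric acid, neutralized to pH 7 with KOH, then C18 HPLC with isocratic TEAA (pH 7)/CH3CN. Degradation taken from the nucleoside monophosphate peak area minus control, relative to 100% UDP hydrolysis.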

P2Y purinoceptor 6 [5] = target: T1, P2Y purinoceptor 6; assay: Agonist activity at human recombinant P2Y6 receptor expressed in human 1321N1 cells assessed as induction of calcium release at 100 uM by fluo-4 dye-based spectrofluorometric analysis; type: functional, cell-based
Summary of the method: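 1321N1 astrocytoma cells stably expressing recombinant hP2Y6-R, trypsin/EDTA-detached, loaded with 1 µM Fluo-4/AM in HBSS (Ca2+/Mg2+) for 25 min at 37 °C, then de-esterified 25 min. Stirred suspension in a quartz cuvette, excitation 488 nm and emission 520 nm. Compound added, with UDP as control. Fmax from 0.1% Triton X-100 and Fmin from 50 mM EDTA; [Ca2+]i = Kd(F−Fmin)/(Fmax−F). Two experiments in duplicate.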

[6] = target: T3, Ectonucleotide pyrophosphatase/phosphodiesterase family member 1 (Homo sapiens) (UniProt P22413); assay: Inhibition of human NPP1-mediated UDP hydrolysis at 100 uM after 2 hrs relative to UDP-treated control
T3 sequence (whole entry): T2 sequence (P22413 whole entry)
Summary of the method: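 21.44 µg hNPP1 extract pre-incubated 3 min at 37 °C in 1 mM CaCl2, 140 mM NaCl, 5 mM KCl and 50 mM Tris, pH 8.5. Reaction started with compound and UDP, each 100 µM final. Stopped after 2 h with ice-cold perchloric acid, neutralized with KOH, then HPLC. Compared with UDP-only reference samples. Mean ± S.D. of three experiments.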

[7] = target: T4, Ectonucleotide pyrophosphatase/phosphodiesterase family member 3 (Homo sapiens) (UniProt O14638); assay: Inhibition of human NPP3-mediated UDP hydrolysis at 100 uM after 3 hrs relative to UDP-treated control
T4 sequence (whole entry): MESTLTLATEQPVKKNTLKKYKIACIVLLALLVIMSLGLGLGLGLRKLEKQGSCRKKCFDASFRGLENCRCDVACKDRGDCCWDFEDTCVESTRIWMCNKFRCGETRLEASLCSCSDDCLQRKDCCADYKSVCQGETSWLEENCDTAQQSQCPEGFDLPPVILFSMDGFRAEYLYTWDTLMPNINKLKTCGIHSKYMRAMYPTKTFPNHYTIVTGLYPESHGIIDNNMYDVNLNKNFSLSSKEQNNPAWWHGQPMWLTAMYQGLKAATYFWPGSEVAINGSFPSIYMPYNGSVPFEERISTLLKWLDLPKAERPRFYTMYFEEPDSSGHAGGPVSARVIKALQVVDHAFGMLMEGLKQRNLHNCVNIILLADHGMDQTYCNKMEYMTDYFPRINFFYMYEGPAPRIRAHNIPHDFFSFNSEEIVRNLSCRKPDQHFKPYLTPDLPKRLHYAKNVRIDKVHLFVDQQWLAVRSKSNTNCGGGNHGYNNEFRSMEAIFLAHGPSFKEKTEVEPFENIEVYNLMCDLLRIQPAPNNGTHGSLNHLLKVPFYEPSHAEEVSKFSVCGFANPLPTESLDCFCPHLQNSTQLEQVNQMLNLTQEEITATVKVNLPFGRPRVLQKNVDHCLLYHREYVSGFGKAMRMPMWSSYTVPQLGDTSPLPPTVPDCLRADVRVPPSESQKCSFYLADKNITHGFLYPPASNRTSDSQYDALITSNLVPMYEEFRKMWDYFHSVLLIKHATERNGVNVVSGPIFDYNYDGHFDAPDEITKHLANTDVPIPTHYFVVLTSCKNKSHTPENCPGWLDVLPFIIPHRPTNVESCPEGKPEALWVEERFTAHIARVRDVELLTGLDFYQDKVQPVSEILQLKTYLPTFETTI

[8] = target: T5, NPP3 (ectonucleotide pyrophosphatase/phosphodiesterase family member 3) (Homo sapiens, UniProt O14638); assay: Drug metabolism assessed as human NPP3-mediated compound hydrolysis at 100 uM after 3 hrs by HPLC analysis relative to UDP-treated control; type: ADME; conditions: human NPP3 enzyme, read-out: Drug metabolism; summary of the method: as §3
T5 sequence (O14638 whole entry): T4 sequence (whole entry)

P2Y purinoceptor 6 [9] = target: T1, P2Y purinoceptor 6; assay: Agonist activity at human recombinant P2Y6 receptor expressed in human 1321N1 cells assessed as increase in intracellular calcium level at >100 uM by fluo-4 dye-based spectrofluorometric analysis; type: functional, cell-based; summary of the method: as §2
P2Y purinoceptor 6 [10] = target: T1, P2Y purinoceptor 6; assay: Agonist activity at human recombinant P2Y6 receptor expressed in human 1321N1 cells assessed as increase in intracellular calcium level at 100 uM by fluo-4 dye-based spectrofluorometric analysis relative to UDP-treated control; type: functional, cell-based; summary of the method: as §2

T1 sequence (Q15077 whole entry): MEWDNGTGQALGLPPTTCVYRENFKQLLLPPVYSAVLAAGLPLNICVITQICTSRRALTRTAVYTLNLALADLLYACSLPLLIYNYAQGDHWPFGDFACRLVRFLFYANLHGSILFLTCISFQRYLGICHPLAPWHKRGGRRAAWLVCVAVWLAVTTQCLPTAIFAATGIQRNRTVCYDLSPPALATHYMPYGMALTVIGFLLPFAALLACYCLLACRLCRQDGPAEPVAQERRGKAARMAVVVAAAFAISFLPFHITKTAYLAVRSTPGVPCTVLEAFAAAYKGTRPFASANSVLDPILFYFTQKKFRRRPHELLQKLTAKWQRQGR

Structure (SMILES) | inhibition (P2Y purinoceptor 6 [1]) | Activity (P2Y purinoceptor 6 [2]) | inhibition (P2Y purinoceptor 6 [3]) | further results
Cn1c(=O)ccn([C@@H]2O[C@H](COP(=O)(O)CP(=O)(O)O)[C@@H](O)[C@H]2O)c1=O | inactive | inactive |  | 
O=c1[nH]c(=O)n([C@@H]2O[C@H](COP(=O)(O)C(F)(F)P(=O)(O)O)[C@@H](O)[C@H]2O)cc1F | Active | Active | inactive | 
O=c1ccn([C@@H]2O[C@H](COP(=O)(O)CS(=O)(=O)O)[C@@H](O)[C@H]2O)c(=O)[nH]1 | inactive |  |  | metabolised at 2 h, 100 µM [4]: 9.5%; Activity (P2Y purinoceptor 6 [5]): inactive; inhibition [6]: 26.7%; inhibition [7]: 12.2%; metabolised at 3 h, 100 µM [8]: 13.5%
COc1cn([C@@H]2O[C@H](COP(=O)(O)C(Cl)(Cl)P(=O)(O)O)[C@@H](O)[C@H]2O)c(=O)[nH]c1=O | Active | Active | inactive | 
O=c1[nH]c(=O)n([C@@H]2O[C@H](COP(=O)(O)OS(=O)(=O)O)[C@@H](O)[C@H]2O)cc1F |  |  |  | metabolised at 2 h, 100 µM [4]: 18.9%; metabolised at 3 h, 100 µM [8]: 44.4%
O=c1[nH]c(=O)n([C@@H]2O[C@H](COP(=O)(O)CP(=O)(O)O)[C@@H](O)[C@H]2O)cc1-c1ccccc1 | inactive | inactive |  | 
O=c1[nH]c(=O)n([C@H]2C[C@H](O)[C@@H](COP(=O)(O)C(Cl)(Cl)P(=O)(O)O)O2)cc1F |  |  | inactive | Activity (P2Y purinoceptor 6 [9]): inactive
O=c1[nH]c(=O)n([C@H]2C[C@H](O)[C@@H](COP(=O)(O)C(F)(F)P(=O)(O)O)O2)cc1F |  |  | inactive | Activity (P2Y purinoceptor 6 [9]): inactive
Cc1cn([C@@H]2O[C@H](COP(=O)(O)CP(=O)(O)O)[C@@H](O)[C@H]2O)c(=O)[nH]c1=O |  |  |  | Activity (P2Y purinoceptor 6 [10]): 60%
